Columns and labels:
Mustela putorius furo [1] = assay: In vivo antagonism of cisplatin-induced emesis in ferret measured as emetic episodes, twice the dose of 0. 3 mg/kg and in 3 ferrets; type: functional
How it was run: (§1)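 Nonfasted castrated male Fitch ferrets (1–1.5 kg) had jugular catheters implanted ≥48 h earlier under anesthesia. Compounds or saline were given iv twice, 5 min before and 90 min after cisplatin (12 mg/kg iv; 12 mg/mL in warm 0.9% saline). Emesis was observed up to 4 h; events within 1 min counted as one episode. Results were given as mean emetic episodes and % protection versus a pooled historical/concurrent control. t test versus saline.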

Canis familiaris [2] = assay: In vivo antagonism of cisplatin-induced emesis in dog measured as percentage protection for twice the dose of 1 mg/kg in 2 dogs; type: functional, Canis lupus familiaris
How it was run: (§2)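 Nonfasted mature male or female beagles were dosed sc twice, 30 min before and 120 min after cisplatin (3 mg/kg iv; 3 mg/mL in warm 0.9% saline, used immediately). Emesis was observed up to 5 h; events within 2 min counted as one episode. Results were given as mean emetic episodes and % protection versus a dynamic control (historical and concurrent saline means pooled). t test versus saline.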

D(2) dopamine receptor = D(2) dopamine receptor (Rattus norvegicus, UniProt P61169); assay: In vitro antagonistic activity against Dopamine receptor D2 was evaluated for the inhibition of [3H]spiperone binding
How it was run: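 Rat striatal membranes were prepared by differential centrifugation in 50 mM Tris pH 7.4 at 4 °C. Membrane protein (10 mg) was incubated 15 min at 37 °C with 0.1 nM [3H]spiperone and varying competitor concentrations. Buffer: 50 mM Tris HCl pH 7.5, 0.1% ascorbic acid, pargyline, 120 mM NaCl, 5 mM KCl, 2 mM CaCl2, 1 mM MgCl2. (+)-Butaclamol defined nonspecific binding. Bound ligand was collected by filtration and scintillation counted. IC50 by log-logit regression.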

Canis familiaris [3] = assay: In vivo antagonism of cisplatin-induced emesis in dog measured as emetic episodes, twice the dose of 1 mg/kg in 2 dogs; type: functional, Canis lupus familiaris; how it was run: as §2
Mustela putorius furo [4] = assay: In vivo antagonism of cisplatin-induced emesis in ferret measured as emetic episodes, twice the dose of 3 mg/kg and in 3 ferrets; type: functional; how it was run: as §1
[5] = biological target: D(2) dopamine receptor (Rattus norvegicus) (UniProt P61169); assay: In vivo antagonism activity against D2 receptor was measured as stereotypy in rat when administered subcutaneously; type: functional, organism-based
How it was run: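 Male Long Evans rats (275 g) were dosed sc in dilute aqueous HCl (pH 4.5-5.5) 30 min before apomorphine (1 mg/kg sc).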

[6] = biological target: D(2) dopamine receptor (Canis lupus familiaris) (UniProt Q9GJU1); assay: In vivo antagonism activity against dopamine D2 receptor was measured as emesis in dog when administered subcutaneously; type: functional, organism-based
[7] = biological target: D(2) dopamine receptor (Rattus norvegicus) (UniProt P61169); assay: In vivo antagonistic activity against dopamine D2 receptor was measured as catalepsy in rat when administered subcutaneously; type: functional, organism-based
How it was run: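 Male Long Evans rats (275 g) received graded sc doses in dilute aqueous HCl (pH 4.5-5.5). They were observed 180 min for catalepsy, scored when the animal stayed stationary ≥15 s on a four-cork template.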

Mustela putorius furo [8] = assay: In vivo antagonism of cisplatin-induced emesis in ferret measured as percentage protection for twice the dose of 3 mg/kg and in 3 ferrets; type: functional; how it was run: as §1
Mustela putorius furo [9] = assay: In vivo antagonism of cisplatin-induced emesis in ferret measured as percentage protection for twice the dose of 0.3 mg/kg and in 3 ferrets; type: functional; how it was run: as §1
Canis familiaris [10] = assay: In vivo antagonism of cisplatin-induced emesis in dog measured as percentage protection for twice the dose of 3 mg/kg in 2 dogs; type: functional, Canis lupus familiaris; how it was run: as §2
Canis familiaris [11] = assay: In vivo antagonism of cisplatin-induced emesis in dog measured as emetic episodes, twice the dose of 3 mg/kg in 3 dogs; type: functional, Canis lupus familiaris; how it was run: as §2
Mustela putorius furo [12] = assay: In vivo antagonism of cisplatin-induced emesis in ferret measured as percentage protection for twice the dose of 1 mg/kg and in 3 ferrets; type: functional; how it was run: as §1
Mustela putorius furo [13] = assay: In vivo antagonism of cisplatin-induced emesis in ferret measured as emetic episodes, twice the dose of 1 mg/kg and in 3 ferrets; type: functional; how it was run: as §1
Mustela putorius furo [14] = assay: In vivo antagonism of cisplatin-induced emesis in ferret measured as emetic episodes, twice the dose of 0.3 mg/kg and in 3 ferrets; type: functional; how it was run: as §1
Canis familiaris [15] = assay: In vivo antagonism of cisplatin-induced emesis in dog measured as emetic episodes, twice the dose of 0.3 mg/kg in 2 dogs; type: functional, Canis lupus familiaris; details: 0.3 mg/kg; how it was run: as §2
Canis familiaris [16] = assay: In vivo antagonism of cisplatin-induced emesis in dog measured as percentage protection for twice the dose of 0.3 mg/kg in 2 dogs; type: functional, Canis lupus familiaris; details: 0.3 mg/kg; how it was run: as §2
Canis familiaris [17] = assay: In vivo antagonism of cisplatin-induced emesis in dog measured as emetic episodes, twice the dose of 3 mg/kg in 2 dogs; type: functional, Canis lupus familiaris; how it was run: as §2
Canis familiaris [18] = assay: In vivo antagonism of cisplatin-induced emesis in dog measured as emetic episodes, twice the dose of 6 mg/kg in 2 dogs; type: functional, Canis lupus familiaris; how it was run: as §2
Canis familiaris [19] = assay: In vivo antagonism of cisplatin-induced emesis in dog measured as percentage protection for twice the dose of 6 mg/kg in 2 dogs; type: functional, Canis lupus familiaris; how it was run: as §2

D(2) dopamine receptor (Canis lupus familiaris), sequence (Q9GJU1 whole entry): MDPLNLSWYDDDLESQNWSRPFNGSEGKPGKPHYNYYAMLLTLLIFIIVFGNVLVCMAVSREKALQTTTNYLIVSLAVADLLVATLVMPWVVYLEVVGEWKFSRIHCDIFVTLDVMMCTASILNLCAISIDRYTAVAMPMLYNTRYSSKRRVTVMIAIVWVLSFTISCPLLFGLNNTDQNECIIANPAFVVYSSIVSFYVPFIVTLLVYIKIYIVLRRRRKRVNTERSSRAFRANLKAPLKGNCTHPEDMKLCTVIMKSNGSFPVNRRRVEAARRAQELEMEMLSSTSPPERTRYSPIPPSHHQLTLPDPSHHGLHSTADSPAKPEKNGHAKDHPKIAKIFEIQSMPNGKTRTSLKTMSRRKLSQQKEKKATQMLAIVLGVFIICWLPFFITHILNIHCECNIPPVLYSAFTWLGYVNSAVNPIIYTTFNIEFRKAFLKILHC
D(2) dopamine receptor, sequence (P61169 whole entry): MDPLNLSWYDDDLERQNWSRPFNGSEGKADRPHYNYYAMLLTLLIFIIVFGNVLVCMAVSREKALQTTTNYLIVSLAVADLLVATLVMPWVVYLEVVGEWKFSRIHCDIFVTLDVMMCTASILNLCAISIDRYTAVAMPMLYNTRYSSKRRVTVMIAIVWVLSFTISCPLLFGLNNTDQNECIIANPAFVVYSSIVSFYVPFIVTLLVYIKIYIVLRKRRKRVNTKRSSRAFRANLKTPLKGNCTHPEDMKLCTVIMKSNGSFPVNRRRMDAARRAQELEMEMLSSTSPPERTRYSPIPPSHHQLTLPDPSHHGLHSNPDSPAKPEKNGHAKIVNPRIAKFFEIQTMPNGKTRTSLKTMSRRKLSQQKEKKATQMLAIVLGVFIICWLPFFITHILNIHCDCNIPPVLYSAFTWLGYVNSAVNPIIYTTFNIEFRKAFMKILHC
D(2) dopamine receptor (Rattus norvegicus), sequence (P61169 whole entry): as above

Row | Compound | IC50 (D(2) dopamine receptor) | ED50 [5] | Protection (Canis familiaris [2]) | Emetic episodes (Canis familiaris [3]) | Emetic episodes (Mustela putorius furo [4]) | ED50 [6] | ED50 [7] | Protection (Mustela putorius furo [8]) | Protection (Mustela putorius furo [9]) | Protection (Canis familiaris [10]) | Emetic episodes (Canis familiaris [17]) | Emetic episodes (Canis familiaris [18]) | Protection (Canis familiaris [19]) | also measured
1 | CCN(CC)CCNC(=O)c1cc(Cl)c(N)cc1OC[C@@H](C)O (stereo in doubt; 8f) | > 1000 nM |  |  |  |  |  |  |  | 0% |  |  |  |  | Protection (Mustela putorius furo [12]; 1 mg/kg): 22%; Protection (Canis familiaris [2]; 1 mg/kg): 100%; Emetic episodes (Canis familiaris [3]; 1 mg/kg): 0; Emetic episodes (Mustela putorius furo [13]; 1 mg/kg): 5.7; Emetic episodes (Mustela putorius furo [14]): 8; Emetic episodes (Canis familiaris [15]): 2
2 | CCN(CC)CC/N=C(\NOC)c1cc(Cl)c(N)cc1OC | > 1000 nM | > 40 mg/kg |  |  | 8.3 | > 1 mg/kg | > 40 mg/kg | 0% |  |  |  | 8.5 | 34% | 
3 | CCN(CC)CCNC(=O)c1cc(Cl)c(N)cc1OC/C(C)=N/OC | > 1000 nM | > 40 mg/kg |  |  | 0.7 |  | > 40 mg/kg | 90% |  |  |  | 3.5 | 71% | 
4 | CCN(CC)CCNC(=O)c1cc(Cl)c(N)cc1OCC(=O)c1ccccc1 | > 1000 nM | > 40 mg/kg |  |  | 0 | > 3 mg/kg | > 40 mg/kg | 100% |  | 88% | 1.5 |  |  | 
5 | CCN(CC)CCNC(=O)c1cc(Cl)c(N)cc1OC(C)C#N (stereo not given) | > 1000 nM | > 40 mg/kg |  |  | 2.7 | > 3 mg/kg | > 40 mg/kg | 63% |  | 80% | 2.5 |  |  | 

More lines, main results first:

Row | IC50 (D(2) dopamine receptor) | ED50 [5] | Compound | Protection (Canis familiaris [2]) | Emetic episodes (Canis familiaris [3]) | Emetic episodes (Mustela putorius furo [4]) | ED50 [6] | ED50 [7] | Protection (Mustela putorius furo [8]) | Protection (Mustela putorius furo [9]) | Protection (Canis familiaris [10]) | Emetic episodes (Canis familiaris [17]) | Emetic episodes (Canis familiaris [18]) | Protection (Canis familiaris [19]) | also measured
6 | > 1000 nM | > 40 mg/kg | CCN(CC)CCNC(=O)c1cc(Cl)c(N)cc1OCC(OC)OC | 88% | 1.5 | 1.3 | > 3 mg/kg | > 40 mg/kg | 82% | 0% |  |  |  |  | Emetic episodes (Mustela putorius furo [1]): 6.7
7 | > 1000 nM | > 40 mg/kg | CCN(CC)CCNC(=O)c1cc(Cl)c(N)cc1OCC#N |  |  | 0.7 | > 3 mg/kg | > 40 mg/kg | 90% |  | 63% |  |  |  | Emetic episodes (Canis familiaris [11]): 4.7
8 | > 1000 nM |  | CCN(CC)CCNC(=O)c1cc(Cl)c(N)cc1OC(C)C(C)O (stereo in doubt; 8h) | 75% | 3 |  |  |  |  |  |  |  |  |  | Protection (Mustela putorius furo [12]; 1 mg/kg): 68%; Emetic episodes (Mustela putorius furo [4]; 3 mg/kg): 0.3; Emetic episodes (Mustela putorius furo [13]; 1 mg/kg): 2.3; Emetic episodes (Mustela putorius furo [14]; 0.3 mg/kg): 4.7; Emetic episodes (Canis familiaris [15]): 4.5; Protection (Canis familiaris [16]): 60%; Protection (Mustela putorius furo [8]; 3 mg/kg): 95%; Protection (Mustela putorius furo [9]; 0.3 mg/kg): 37%
9 | > 1000 nM | > 40 mg/kg | C=C(C)COc1cc(N)c(Cl)cc1C(=O)NCCN(CC)CC |  |  | 2.3 | > 3 mg/kg | > 40 mg/kg | 70% |  | 68% | 4 |  |  | 
10 | > 1000 nM | > 40 mg/kg | C=CCOc1cc(N)c(Cl)cc1C(=O)NCCN(CC)CC | 72% | 3.5 | 0.3 | > 1 mg/kg | > 40 mg/kg | 95% | 30% |  |  | 1 | 90% | Protection (Mustela putorius furo [12]): 56%; Emetic episodes (Mustela putorius furo [13]): 3; Emetic episodes (Mustela putorius furo [14]): 4.7

Reference: ChEMBL document CHEMBL1124174, “Substituted benzamides. 1. Potential nondopaminergic antagonists of chemotherapy-induced nausea and emesis” (J Med Chem, 1988)
